{"source": "ChEMBL document CHEMBL4229335", "about": "(Eur J Med Chem, 2018)", "key": {"HL-60": {"test_system": "HL-60", "assay": "Antiproliferative activity against human HL60 cells after 72 hrs by MTT assay", "type": "functional, cell-based", "settings": "HL-60, 72 h", "summary_of_the_method": "(§1)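 MTT assay with 72 h exposure to graded concentrations in triplicate. MTT solution then DMSO were added, followed by 10 min at room temperature, with absorbance read at 490 nm. IC50 is reported as the mean of three independent experiments. 5-FU served as positive control.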"}, "PC-3": {"test_system": "PC-3", "assay": "Antiproliferative activity against human PC3 cells after 72 hrs by MTT assay", "type": "functional, cell-based", "settings": "PC-3, 72 h", "summary_of_the_method": "as §1"}, "Bel-7402 [1]": {"test_system": "Bel-7402", "assay": "Antiproliferative activity against human Bel7402 cells after 72 hrs by MTT assay", "type": "functional, cell-based", "settings": "Bel-7402, 72 h", "summary_of_the_method": "as §1"}, "L02": {"test_system": "L02", "assay": "Antiproliferative activity against human LO2 cells after 72 hrs by MTT assay", "type": "cell-based", "settings": "L02, 72 h", "summary_of_the_method": "as §1"}, "[2]": {"assay": "Selectivity index, ratio of IC50 for human LO2 cells to IC50 for human Bel7402 cells", "type": "toxicity", "settings": "LO2 cells versus Bel7402 cells, read-out: Ratio IC50", "summary_of_the_method": "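SI was calculated as IC50 in L-02 normal liver cells divided by IC50 in Bel-7402 cells, both from the 72 h MTT assay.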"}, "Bel-7402 [3]": {"test_system": "Bel-7402", "assay": "Cell cycle arrest in human Bel7402 cells assessed as accumulation of cells at G2 phase at 0.4 uM after 48 hrs by propidium iodide staining-based flow cytometric analysis (reference value: 23.53%)", "type": "functional", "summary_of_the_method": "(§2)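 Bel-7402 cells were seeded in 6-well plates and grown 24 h at 37 °C. Compound in DMSO was added in triplicate, with DMSO-only controls, for 48 h. Cells were then centrifuged, fixed in 70% ethanol at 4 °C and stained with propidium iodide. DNA content was measured by flow cytometry to give cell-cycle phase distribution.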"}, "Bel-7402 [4]": {"test_system": "Bel-7402", "assay": "Cell cycle arrest in human Bel7402 cells assessed as G2/G1 phase ratio level at 0.4 uM after 48 hrs by propidium iodide staining-based flow cytometric analysis (reference value: 1.82%)", "type": "functional", "summary_of_the_method": "as §2"}, "Bel-7402 [5]": {"test_system": "Bel-7402", "assay": "Cell cycle arrest in human Bel7402 cells assessed as accumulation of cells at G1 phase at 0.8 uM after 48 hrs by propidium iodide staining-based flow cytometric analysis (reference value: 63.55%)", "type": "functional", "summary_of_the_method": "as §2"}, "Bel-7402 [6]": {"test_system": "Bel-7402", "assay": "Cell cycle arrest in human Bel7402 cells assessed as accumulation of cells at G2 phase at 0.8 uM after 48 hrs by propidium iodide staining-based flow cytometric analysis (reference value: 23.53%)", "type": "functional", "summary_of_the_method": "as §2"}, "Bel-7402 [7]": {"test_system": "Bel-7402", "assay": "Cell cycle arrest in human Bel7402 cells assessed as G2/G1 phase ratio level at 0.8 uM after 48 hrs by propidium iodide staining-based flow cytometric analysis (reference value: 1.82%)", "type": "functional", "summary_of_the_method": "as §2"}, "Bel-7402 [8]": {"test_system": "Bel-7402", "assay": "Cell cycle arrest in human Bel7402 cells assessed as accumulation of cells at G1 phase at 1.2 uM after 48 hrs by propidium iodide staining-based flow cytometric analysis (reference value: 63.55%)", "type": "functional", "summary_of_the_method": "as §2"}, "Bel-7402 [9]": {"test_system": "Bel-7402", "assay": "Cell cycle arrest in human Bel7402 cells assessed as accumulation of cells at G2 phase at 1.2 uM after 48 hrs by propidium iodide staining-based flow cytometric analysis (reference value: 23.53%)", "type": "functional", "summary_of_the_method": "as §2"}, "Bel-7402 [10]": {"test_system": "Bel-7402", "assay": "Cell cycle arrest in human Bel7402 cells assessed as accumulation of cells at S phase at 1.2 uM after 48 hrs by propidium iodide staining-based flow cytometric analysis (reference value: 12.92%)", "type": "functional", "summary_of_the_method": "as §2"}, "Bel-7402 [11]": {"test_system": "Bel-7402", "assay": "Cell cycle arrest in human Bel7402 cells assessed as G2/G1 phase ratio level at 1.2 uM after 48 hrs by propidium iodide staining-based flow cytometric analysis (reference value: 1.82%)", "type": "functional", "summary_of_the_method": "as §2"}, "Bel-7402 [12]": {"test_system": "Bel-7402", "assay": "Induction of apoptosis in human Bel7402 cells assessed as late apoptotic cells at 0.4 uM after 24 hrs by Annexin V-FITC/propidium iodide staining-based flow cytometric analysis (reference value: 0.96%)", "type": "functional"}, "Bel-7402 [13]": {"test_system": "Bel-7402", "assay": "Induction of apoptosis in human Bel7402 cells assessed as necrotic cells at 0.4 uM after 24 hrs by Annexin V-FITC/propidium iodide staining-based flow cytometric analysis (reference value: 11.96%)", "type": "functional"}, "Bel-7402 [14]": {"test_system": "Bel-7402", "assay": "Induction of apoptosis in human Bel7402 cells assessed as early apoptotic cells at 0.8 uM after 24 hrs by Annexin V-FITC/propidium iodide staining-based flow cytometric analysis (reference value: 1.07%)", "type": "functional"}, "Bel-7402 [15]": {"test_system": "Bel-7402", "assay": "Induction of apoptosis in human Bel7402 cells assessed as late apoptotic cells at 0.8 uM after 24 hrs by Annexin V-FITC/propidium iodide staining-based flow cytometric analysis (reference value: 0.96%)", "type": "functional"}, "Bel-7402 [16]": {"test_system": "Bel-7402", "assay": "Induction of apoptosis in human Bel7402 cells assessed as necrotic cells at 0.8 uM after 24 hrs by Annexin V-FITC/propidium iodide staining-based flow cytometric analysis (reference value: 11.96%)", "type": "functional"}, "Bel-7402 [17]": {"test_system": "Bel-7402", "assay": "Induction of apoptosis in human Bel7402 cells assessed as early apoptotic cells at 1.2 uM after 24 hrs by Annexin V-FITC/propidium iodide staining-based flow cytometric analysis (reference value: 1.07%)", "type": "functional"}, "Bel-7402 [18]": {"test_system": "Bel-7402", "assay": "Induction of apoptosis in human Bel7402 cells assessed as necrotic cells at 1.2 uM after 24 hrs by Annexin V-FITC/propidium iodide staining-based flow cytometric analysis (reference value: 11.96%)", "type": "functional"}, "Bel-7402 [19]": {"test_system": "Bel-7402", "assay": "Induction of apoptosis in human Bel7402 cells after 24 hrs by Annexin V-FITC/propidium iodide staining-based flow cytometric analysis", "type": "functional, cell-based"}, "Bel-7402 [20]": {"test_system": "Bel-7402", "assay": "Induction of mitochondrial membrane potential loss in human Bel7402 cells at 0.4 uM after 48 hrs by JC-1 dye-based flow cytometric analysis (reference value: 7.20%)", "type": "functional", "summary_of_the_method": "(§3)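 Bel-7402 cells were exposed in triplicate for 48 h to compound or vehicle. Cells were washed with PBS and stained with JC-1 in the dark. The fraction of cells with collapsed versus intact mitochondrial membrane potential was counted by flow cytometry.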"}, "Bel-7402 [21]": {"test_system": "Bel-7402", "assay": "Induction of mitochondrial membrane potential loss in human Bel7402 cells at 0.8 uM after 48 hrs by JC-1 dye-based flow cytometric analysis (reference value: 7.20%)", "type": "functional", "summary_of_the_method": "as §3"}, "Bel-7402 [22]": {"test_system": "Bel-7402", "assay": "Induction of mitochondrial membrane potential in human Bel7402 cells after 48 hrs by JC-1 dye-based flow cytometric analysis", "type": "functional, cell-based", "summary_of_the_method": "as §3"}, "Bel-7402 [23]": {"test_system": "Bel-7402", "assay": "Induction of apoptosis in human Bel7402 cells assessed as upregulation of Bax expression after 48 hrs by Western blot analysis", "type": "functional, cell-based", "summary_of_the_method": "(§4)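 Bel-7402 cells were treated in triplicate for 48 h at 0, 0.4, 0.8 and 1.2 µM. Protein content of lysates was determined, then lysates were run on 10% SDS-PAGE and transferred to nitrocellulose. Membranes were blocked with 5% fat-free milk, probed with monoclonal antibodies and detected by ECL chemiluminescence.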"}, "Bel-7402 [24]": {"test_system": "Bel-7402", "assay": "Induction of apoptosis in human Bel7402 cells assessed as upregulation of caspase3 expression after 48 hrs by Western blot analysis", "type": "functional, cell-based", "summary_of_the_method": "as §4"}, "Bel-7402 [25]": {"test_system": "Bel-7402", "assay": "Induction of apoptosis in human Bel7402 cells assessed as upregulation of caspase9 expression after 48 hrs by Western blot analysis", "type": "functional, cell-based", "summary_of_the_method": "as §4"}, "Bel-7402 [26]": {"test_system": "Bel-7402", "assay": "Induction of apoptosis in human Bel7402 cells assessed as upregulation of cytochrome C expression after 48 hrs by Western blot analysis", "type": "functional, cell-based", "summary_of_the_method": "as §4"}, "Bel-7402 [27]": {"test_system": "Bel-7402", "assay": "Induction of apoptosis in human Bel7402 cells assessed as upregulation of p53 expression after 48 hrs by Western blot analysis", "type": "functional, cell-based", "summary_of_the_method": "as §4"}, "Bel-7402 [28]": {"test_system": "Bel-7402", "assay": "Induction of apoptosis in human Bel7402 cells assessed as downregulation of Bcl2 expression after 48 hrs by Western blot analysis", "type": "functional, cell-based", "summary_of_the_method": "as §4"}}}
{"smiles": "C=C1C(=O)[C@@]23C(=O)O[C@H]4CCC(C)(C)[C@H]5[C@H](O)OC[C@@]45[C@@H]2CC[C@@H]1[C@H]3OC(=O)c1ccc(N(CCCl)CCCl)cc1", "values": [{"measurement": "IC50", "setting": "HL-60", "result": 7.83, "unit": "µM"}, {"measurement": "IC50", "setting": "PC-3", "result": 3.97, "unit": "µM"}, {"measurement": "IC50", "setting": "Bel-7402 [1]", "result": 770, "unit": "nM"}, {"measurement": "IC50", "setting": "L02", "result": "> 100", "unit": "µM"}, {"measurement": "selectivity ratio", "setting": "[2]", "result": "> 130"}, {"measurement": "Activity", "setting": "Bel-7402 [3]", "result": 18.15, "unit": "%"}, {"measurement": "Ratio", "setting": "Bel-7402 [4]", "result": 1.84}, {"measurement": "Activity", "setting": "Bel-7402 [5]", "result": 69.71, "unit": "%"}, {"measurement": "Activity", "setting": "Bel-7402 [6]", "result": 15.87, "unit": "%"}, {"measurement": "Ratio", "setting": "Bel-7402 [7]", "result": 1.85}, {"measurement": "Activity", "setting": "Bel-7402 [8]", "result": 72.09, "unit": "%"}, {"measurement": "Activity", "setting": "Bel-7402 [9]", "result": 13.33, "unit": "%"}, {"measurement": "Activity", "setting": "Bel-7402 [10]", "result": 14.59, "unit": "%"}, {"measurement": "Ratio", "setting": "Bel-7402 [11]", "result": 1.84}, {"measurement": "Activity", "setting": "Bel-7402 [12]", "result": 7.07, "unit": "%"}, {"measurement": "Activity", "setting": "Bel-7402 [13]", "result": 8.38, "unit": "%"}, {"measurement": "Activity", "setting": "Bel-7402 [14]", "result": 24.22, "unit": "%"}, {"measurement": "Activity", "setting": "Bel-7402 [15]", "result": 11.31, "unit": "%"}, {"measurement": "Activity", "setting": "Bel-7402 [16]", "result": 4.23, "unit": "%"}, {"measurement": "Activity", "setting": "Bel-7402 [17]", "result": 41.53, "unit": "%"}, {"measurement": "Activity", "setting": "Bel-7402 [18]", "result": 4.33, "unit": "%"}, {"measurement": "Activity", "setting": "Bel-7402 [19]", "result": "Dose-dependent effect"}, {"measurement": "Activity", "setting": "Bel-7402 [20]", "result": 14.38, "unit": "%"}, {"measurement": "Activity", "setting": "Bel-7402 [21]", "result": 20.93, "unit": "%"}, {"measurement": "Activity", "setting": "Bel-7402 [22]", "result": "Dose-dependent effect"}, {"measurement": "Activity", "setting": "Bel-7402 [23]", "result": "Dose-dependent effect"}, {"measurement": "Activity", "setting": "Bel-7402 [24]", "result": "Dose-dependent effect"}, {"measurement": "Activity", "setting": "Bel-7402 [25]", "result": "Dose-dependent effect"}, {"measurement": "Activity", "setting": "Bel-7402 [26]", "result": "Dose-dependent effect"}, {"measurement": "Activity", "setting": "Bel-7402 [27]", "result": "Dose-dependent effect"}, {"measurement": "Activity", "setting": "Bel-7402 [28]", "result": "Dose-dependent effect"}]}
